Experimental findings from ChEMBL document CHEMBL4346653, “A2B Adenosine Receptor Antagonists with Picomolar Potency” (J Med Chem, 2019) are described below.

The species named for test [1] is Homo sapiens. The test can be described thus: Selectivity index, ratio of Ki for displacement of [3H]PSB-11 from recombinant human A3 adenosine receptor expressed in CHO cell membranes to Ki for displacement of [3H]PSB-603 from recombinant human A2B adenosine receptor expressed in CHO cell membranes.
The target of test [2] is T1, Adenosine receptor A2a (Homo sapiens, UniProt P29274). The test can be described thus: Displacement of [3H]MSX-2 from recombinant human A2A adenosine receptor expressed in CHO cell membranes measured after 30 mins in presence of adenosine deaminase by liquid scintillation counting method. The gist of the method: (§1)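 Competition binding on membranes of cells recombinantly expressing the human receptor (CHO or HEK cells), with tritiated radioligand per subtype: [3H]PSB-603 for A2B, [3H]MSX-2 for A2A, [3H]CCPA for A1, [3H]PSB-11 for A3. Ki ± SEM from n = 3, some from extrapolated curves. Weak binders are reported as % inhibition of radioligand binding at 1 μM.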
In general terms: Displacement assays read how much labelled ligand stays bound in the presence of the test substance.

In test [3] the target is T2, Adenosine receptor A2b (Homo sapiens) (UniProt P29275).
T2 sequence (whole entry): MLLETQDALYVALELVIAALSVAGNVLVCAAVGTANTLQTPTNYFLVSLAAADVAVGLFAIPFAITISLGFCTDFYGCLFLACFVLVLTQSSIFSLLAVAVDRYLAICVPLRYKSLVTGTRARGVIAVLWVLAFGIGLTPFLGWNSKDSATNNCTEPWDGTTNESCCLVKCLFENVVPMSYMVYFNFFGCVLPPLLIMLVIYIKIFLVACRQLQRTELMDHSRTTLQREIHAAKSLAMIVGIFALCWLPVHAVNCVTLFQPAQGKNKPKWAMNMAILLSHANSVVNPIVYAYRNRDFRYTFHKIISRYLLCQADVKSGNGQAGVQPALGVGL
Briefly: Competitive antagonist activity at recombinant human A2B adenosine receptor expressed in CHO cells assessed as reduction in NECA-induced […] cAMP accumulation preincubated for 10 mins followed by NECA stimulation for 15 mins […] and measured after 15 mins. Format: functional, cell-based.

The target in test [4] is T1, Adenosine receptor A2a. Briefly: Displacement of [3H]MSX-2 from recombinant human A2A adenosine receptor expressed in CHO cell membranes at 1 uM measured after 30 mins in presence of adenosine deaminase by liquid scintillation counting method relative to control. In a few lines:
(§2)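 Single-point competition binding at human AR subtype membranes, each against its own tritiated radioligand. The test compound is given at 1 μM, and the result is reported as percent inhibition of radioligand binding. The radioligand-specific footnotes give n = 3.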

Test [5] addresses T3, Adenosine receptor A1 (Homo sapiens, UniProt P30542).
T3 sequence (P30542 whole entry): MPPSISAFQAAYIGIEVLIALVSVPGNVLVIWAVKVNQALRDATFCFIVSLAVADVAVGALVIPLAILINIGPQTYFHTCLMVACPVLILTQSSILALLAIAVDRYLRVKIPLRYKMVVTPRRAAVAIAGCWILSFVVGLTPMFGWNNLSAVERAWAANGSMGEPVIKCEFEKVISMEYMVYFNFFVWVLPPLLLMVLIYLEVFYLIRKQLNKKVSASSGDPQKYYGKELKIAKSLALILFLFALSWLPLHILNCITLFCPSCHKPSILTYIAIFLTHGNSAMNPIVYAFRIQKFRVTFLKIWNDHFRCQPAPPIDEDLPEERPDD
Briefly: Displacement of [3H]CCPA from recombinant human A1 adenosine receptor expressed in CHO cell membranes measured after 90 mins in presence of adenosine deaminase by liquid scintillation counting method. In a few lines: as §1

For test [6], the species on record is Homo sapiens. Briefly: Selectivity index, ratio of Ki for displacement of [3H]MSX-2 from recombinant human A2A adenosine receptor expressed in CHO cell membranes to Ki for displacement of [3H]PSB-603 from recombinant human A2B adenosine receptor expressed in CHO cell membranes.
The target of a further test is T4, Adenosine receptor A3 (Mus musculus, UniProt Q61618).
T4 sequence (Q61618 whole entry): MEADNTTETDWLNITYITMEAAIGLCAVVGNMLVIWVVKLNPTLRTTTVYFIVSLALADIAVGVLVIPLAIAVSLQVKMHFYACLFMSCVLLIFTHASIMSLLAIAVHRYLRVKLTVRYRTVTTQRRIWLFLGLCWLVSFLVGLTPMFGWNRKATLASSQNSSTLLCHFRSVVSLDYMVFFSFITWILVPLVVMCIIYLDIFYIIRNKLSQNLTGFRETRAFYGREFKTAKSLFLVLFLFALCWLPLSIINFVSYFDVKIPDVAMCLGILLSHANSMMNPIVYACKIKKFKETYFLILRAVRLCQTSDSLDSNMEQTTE
Briefly: Displacement of [3H]NECA from recombinant mouse A3 adenosine receptor expressed in CHO cell membranes measured after 180 mins in presence of adenosine deaminase by liquid scintillation counting method.

The target in a further test is T5, Adenosine receptor A2b (Homo sapiens, UniProt P29275).
T5 sequence (P29275 whole entry): T2 sequence (whole entry)
Briefly: Displacement of [3H]PSB-603 from recombinant human A2B adenosine receptor expressed in CHO cell membranes measured after 75 mins in presence of adenosine deaminase by liquid scintillation counting method. The gist of the method: as §1

The target of test [7] is T6, Adenosine receptor A1 (Homo sapiens) (UniProt P30542).
T6 sequence (whole entry): T3 sequence (P30542 whole entry)
Briefly: Displacement of [3H]CCPA from recombinant human A1 adenosine receptor expressed in CHO cell membranes at 1 uM measured after 90 mins in presence of adenosine deaminase by liquid scintillation counting method relative to control. The gist of the method:
as §2

Test [8] deals with T7, Adenosine receptor A3 (Homo sapiens) (UniProt P0DMS8).
T7 sequence (whole entry): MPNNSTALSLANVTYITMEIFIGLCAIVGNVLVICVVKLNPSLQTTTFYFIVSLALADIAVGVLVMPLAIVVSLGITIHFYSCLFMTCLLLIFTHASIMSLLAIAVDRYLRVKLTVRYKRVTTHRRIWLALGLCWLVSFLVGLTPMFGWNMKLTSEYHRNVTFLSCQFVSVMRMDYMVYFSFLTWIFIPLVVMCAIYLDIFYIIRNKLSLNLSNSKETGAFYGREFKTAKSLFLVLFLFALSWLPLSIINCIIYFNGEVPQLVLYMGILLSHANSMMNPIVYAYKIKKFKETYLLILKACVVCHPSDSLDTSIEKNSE
Briefly: Displacement of [3H]PSB-11 from recombinant human A3 adenosine receptor expressed in CHO cell membranes at 1 uM measured after 45 mins in presence of adenosine deaminase by liquid scintillation counting method relative to control. The gist of the method:
as §2

Test [9] has as its target T8, Adenosine receptor A1 (Mus musculus, UniProt Q60612).
T8 sequence (Q60612 whole entry): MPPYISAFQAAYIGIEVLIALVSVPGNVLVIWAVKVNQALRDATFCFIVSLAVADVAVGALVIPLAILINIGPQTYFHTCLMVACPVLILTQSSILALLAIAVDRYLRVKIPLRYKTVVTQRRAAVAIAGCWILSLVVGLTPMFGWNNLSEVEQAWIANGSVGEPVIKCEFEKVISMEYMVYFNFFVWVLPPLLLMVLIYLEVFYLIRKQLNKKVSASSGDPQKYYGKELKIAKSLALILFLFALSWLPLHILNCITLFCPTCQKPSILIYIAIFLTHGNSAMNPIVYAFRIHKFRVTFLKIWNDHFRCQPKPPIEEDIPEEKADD
Briefly: Displacement of [3H]CCPA from recombinant mouse A1 adenosine receptor expressed in CHO cell membranes measured after 90 mins in presence of adenosine deaminase by liquid scintillation counting method.

T1 sequence (P29274 whole entry): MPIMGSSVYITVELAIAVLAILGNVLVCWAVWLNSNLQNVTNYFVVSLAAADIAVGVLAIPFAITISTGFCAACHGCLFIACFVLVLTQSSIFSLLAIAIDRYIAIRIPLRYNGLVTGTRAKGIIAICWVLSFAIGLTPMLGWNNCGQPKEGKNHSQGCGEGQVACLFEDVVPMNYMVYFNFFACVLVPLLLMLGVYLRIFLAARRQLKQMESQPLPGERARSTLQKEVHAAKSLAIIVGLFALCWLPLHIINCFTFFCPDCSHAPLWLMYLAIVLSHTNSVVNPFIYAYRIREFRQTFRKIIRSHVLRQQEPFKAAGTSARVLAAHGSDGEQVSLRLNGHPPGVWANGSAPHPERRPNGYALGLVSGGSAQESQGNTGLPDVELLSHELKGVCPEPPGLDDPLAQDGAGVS

In the case of `CCCn1c(=O)c2[nH]c(-c3ccc(S(=O)(=O)N4CCN(c5ccc(Cl)cc5)CC4)cc3)nc2n(C)c1=O`, the Ratio Ki in the test filed under Homo sapiens [1] and in the test listed under Homo sapiens [6] was above 520 each time. Moreover, the inhibition constant (Ki) at Adenosine receptor A2a [2] was above 1000 nM; on Adenosine receptor A1 [5], above 1000 nM; on Adenosine receptor A3, above 1000 nM; at Adenosine receptor A2b, 1.91 nM; on Adenosine receptor A1 [9], 1520 nM. For the same compound, in test [3], the Kb was 1.61 nM. The inhibition at Adenosine receptor A2a [4] stood at 33%; in test [7], 22%; in test [8] it was 39%.

For `CCCn1c(=O)[nH]c2nc(-c3ccc(S(=O)(=O)N4CCN(c5ccc(Br)cc5)CC4)cc3)[nH]c2c1=O`, the Ratio Ki in the test listed under Homo sapiens [1] and in the test filed under Homo sapiens [6] was above 12000 throughout. For the same compound, the Ki on Adenosine receptor A2a [2] was above 1000 nM; on Adenosine receptor A1 [5], above 1000 nM; on Adenosine receptor A3, above 1000 nM; at Adenosine receptor A2b it was 0.0835 nM; at Adenosine receptor A1 [9], above 1000 nM. Also, in test [3], the antagonist equilibrium constant (Kb) was found to be 0.0598 nM. Also, the inhibition on Adenosine receptor A2a [4] amounted to 33%; in test [7] it was 13%; in [8] it was 29%.

As for `CCCn1c(=O)[nH]c2nc(-c3ccc(S(=O)(=O)N4CCN(c5cccc(F)c5)CC4)cc3)[nH]c2c1=O`, the Ratio Ki in the test listed under Homo sapiens [1] and in the test listed under Homo sapiens [6] was above 1580 throughout. Moreover, the Ki at Adenosine receptor A2a [2] is above 1000 nM; at Adenosine receptor A1 [5], above 1000 nM; at Adenosine receptor A3, above 1000 nM; at Adenosine receptor A2b, 0.632 nM; on Adenosine receptor A1 [9], above 300 nM. Besides, in test [3], the Kb came to 0.167 nM. The figures for the inhibition (on Adenosine receptor A2a [4]; in test [7]; in test [8]) were 38%, 34% and 44%, respectively.

In general, Ki refers to the dissociation constant of the complex between target and ligand, obtained from inhibition or displacement. The term Kb denotes the equilibrium dissociation constant of an antagonist, usually derived from a functional assay. As a reminder, the inhibition is the drop in the measured response relative to a control, in per cent.
